# Columns and labels:
# [1] = molecular target: Homeodomain-interacting protein kinase 1 (Homo sapiens, UniProt Q86Z02); conditions: dose 100.0 nM
# [2] = test system: MV4-11; assay: Antiproliferative activity against human MV4-11 cells measured after 72 hrs by Alamar blue staining based analysis; type: functional, cell-based; conditions: MV4-11, 72 h
# Summary of the method: (§1)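 Cells were exposed for 72 h at 37 °C under 5% CO2 to compound made up as DMSO stock and diluted in culture medium. Proliferation was then read by Alamar Blue.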
# [3] = molecular target: Serine/threonine-protein kinase N1 (Homo sapiens, UniProt Q16512); assay: Inhibition of PKN1 (unknown origin)
# [4] = molecular target: Tyrosine-protein kinase receptor TYRO3 (Homo sapiens) (UniProt Q06418); conditions: dose 100.0 nM
# [5] = molecular target: Calcium/calmodulin-dependent protein kinase type II subunit alpha (Homo sapiens, UniProt Q9UQM7); assay: Inhibition of CAMK2 alpha (unknown origin)
# Chain of Calcium/calmodulin-dependent protein kinase type II subunit alpha (Q9UQM7 whole entry): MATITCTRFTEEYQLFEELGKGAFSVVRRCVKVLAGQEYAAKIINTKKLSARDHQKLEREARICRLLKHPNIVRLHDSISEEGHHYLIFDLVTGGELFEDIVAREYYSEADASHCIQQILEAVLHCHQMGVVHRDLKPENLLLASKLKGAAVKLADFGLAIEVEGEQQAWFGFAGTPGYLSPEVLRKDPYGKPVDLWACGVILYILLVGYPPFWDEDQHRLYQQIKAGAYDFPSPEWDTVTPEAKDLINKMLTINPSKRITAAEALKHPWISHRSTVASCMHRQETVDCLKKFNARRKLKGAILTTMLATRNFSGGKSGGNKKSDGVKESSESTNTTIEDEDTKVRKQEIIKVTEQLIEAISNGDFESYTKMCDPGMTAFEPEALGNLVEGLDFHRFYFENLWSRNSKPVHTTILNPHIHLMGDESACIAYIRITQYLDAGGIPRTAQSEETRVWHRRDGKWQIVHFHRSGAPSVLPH
# [6] = molecular target: Platelet-derived growth factor receptor beta (Homo sapiens, UniProt P09619); assay: Inhibition of PDGFRB (unknown origin)
# [7] = molecular target: Tyrosine-protein kinase ITK/TSK (Homo sapiens, UniProt Q08881); assay: Inhibition of ITK (unknown origin)
# [8] = molecular target: T1, BDNF/NT-3 growth factors receptor (Homo sapiens, UniProt Q16620); assay: Inhibition of NTRK2 (unknown origin)
# [9] = molecular target: Mitogen-activated protein kinase 12 (Homo sapiens, UniProt P53778); assay: Inhibition of MAPK12 (unknown origin)
# [10] = molecular target: Cyclin-dependent kinase 1/cyclin B1 (Homo sapiens) (UniProt P06493+P14635); conditions: dose 100.0 nM
# [11] = molecular target: Serine/threonine-protein kinase BRSK1 (Homo sapiens) (UniProt Q8TDC3); conditions: dose 100.0 nM
# [12] = molecular target: Proto-oncogene tyrosine-protein kinase ROS (Homo sapiens, UniProt P08922); conditions: dose 100.0 nM
# [13] = molecular target: Protein kinase C beta type (Homo sapiens, UniProt P05771); assay: Inhibition of PRKCB1 (unknown origin)
# Chain of Protein kinase C beta type (P05771 whole entry): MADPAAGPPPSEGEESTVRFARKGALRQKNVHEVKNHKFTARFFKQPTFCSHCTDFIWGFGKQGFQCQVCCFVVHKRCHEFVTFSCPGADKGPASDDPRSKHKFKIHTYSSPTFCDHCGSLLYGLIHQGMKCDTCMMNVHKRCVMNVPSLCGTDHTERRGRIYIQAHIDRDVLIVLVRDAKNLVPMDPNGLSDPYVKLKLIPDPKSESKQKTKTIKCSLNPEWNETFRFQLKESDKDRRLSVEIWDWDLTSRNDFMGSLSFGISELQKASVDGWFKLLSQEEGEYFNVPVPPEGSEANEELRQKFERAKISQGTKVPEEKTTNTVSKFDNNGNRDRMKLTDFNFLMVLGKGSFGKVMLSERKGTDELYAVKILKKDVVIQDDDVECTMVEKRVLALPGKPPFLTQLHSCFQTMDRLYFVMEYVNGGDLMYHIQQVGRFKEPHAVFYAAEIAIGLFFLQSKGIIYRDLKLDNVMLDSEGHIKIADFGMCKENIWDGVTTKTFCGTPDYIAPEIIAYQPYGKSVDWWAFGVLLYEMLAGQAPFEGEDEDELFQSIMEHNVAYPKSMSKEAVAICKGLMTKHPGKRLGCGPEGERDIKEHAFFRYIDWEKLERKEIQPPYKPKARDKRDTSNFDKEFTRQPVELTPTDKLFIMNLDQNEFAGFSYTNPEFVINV
# [14] = molecular target: Homeodomain-interacting protein kinase 4 (Homo sapiens, UniProt Q8NE63); assay: Inhibition of HIPK4 (unknown origin)
# Chain of Homeodomain-interacting protein kinase 4 (Q8NE63 whole entry): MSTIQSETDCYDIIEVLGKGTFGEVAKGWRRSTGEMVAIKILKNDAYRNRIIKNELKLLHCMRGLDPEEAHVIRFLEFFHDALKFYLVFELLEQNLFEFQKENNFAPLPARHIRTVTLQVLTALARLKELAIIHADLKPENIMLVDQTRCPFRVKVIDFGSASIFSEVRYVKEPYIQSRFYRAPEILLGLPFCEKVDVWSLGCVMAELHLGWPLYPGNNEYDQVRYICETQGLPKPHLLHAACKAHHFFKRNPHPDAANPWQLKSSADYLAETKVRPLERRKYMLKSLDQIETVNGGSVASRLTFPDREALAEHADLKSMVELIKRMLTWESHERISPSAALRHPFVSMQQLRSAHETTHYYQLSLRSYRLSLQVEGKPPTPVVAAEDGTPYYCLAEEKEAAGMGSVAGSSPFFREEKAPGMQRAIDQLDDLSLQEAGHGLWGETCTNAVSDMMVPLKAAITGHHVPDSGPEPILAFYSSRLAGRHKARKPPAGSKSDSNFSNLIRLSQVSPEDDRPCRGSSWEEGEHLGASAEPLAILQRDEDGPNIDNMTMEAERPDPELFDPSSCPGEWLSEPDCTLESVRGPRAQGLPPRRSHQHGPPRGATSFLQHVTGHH
# [15] = molecular target: Misshapen-like kinase 1 (Homo sapiens) (UniProt Q8N4C8); conditions: dose 100.0 nM
# [16] = molecular target: T2, Calcium/calmodulin-dependent protein kinase type 1D (Homo sapiens, UniProt Q8IU85); assay: Inhibition of CAMK1 delta (unknown origin)
# [17] = molecular target: Ephrin type-B receptor 3 (Homo sapiens, UniProt P54753); assay: Inhibition of EPHB3 (unknown origin)
# [18] = molecular target: Tyrosine-protein kinase Fyn (Homo sapiens, UniProt P06241); assay: Inhibition of FYN (unknown origin)
# [19] = molecular target: Tyrosine-protein kinase Fgr (Homo sapiens) (UniProt P09769); conditions: dose 100.0 nM
# [20] = molecular target: Myosin light chain kinase 2, skeletal/cardiac muscle (Homo sapiens, UniProt Q9H1R3); assay: Inhibition of MYLK2 (unknown origin)
# [21] = molecular target: T2, Calcium/calmodulin-dependent protein kinase type 1D; conditions: dose 100.0 nM
# [22] = molecular target: Tyrosine-protein kinase JAK1 (Homo sapiens) (UniProt P23458); conditions: dose 100.0 nM
# [23] = molecular target: Platelet-derived growth factor receptor alpha (Homo sapiens, UniProt P16234); conditions: dose 100.0 nM
# [24] = molecular target: Insulin-like growth factor 1 receptor (Homo sapiens, UniProt P08069); assay: Inhibition of IGF1R (unknown origin)
# [25] = molecular target: T1, BDNF/NT-3 growth factors receptor; conditions: dose 100.0 nM
# Target sequence in this assay (Q16620 32-822 limits assumed): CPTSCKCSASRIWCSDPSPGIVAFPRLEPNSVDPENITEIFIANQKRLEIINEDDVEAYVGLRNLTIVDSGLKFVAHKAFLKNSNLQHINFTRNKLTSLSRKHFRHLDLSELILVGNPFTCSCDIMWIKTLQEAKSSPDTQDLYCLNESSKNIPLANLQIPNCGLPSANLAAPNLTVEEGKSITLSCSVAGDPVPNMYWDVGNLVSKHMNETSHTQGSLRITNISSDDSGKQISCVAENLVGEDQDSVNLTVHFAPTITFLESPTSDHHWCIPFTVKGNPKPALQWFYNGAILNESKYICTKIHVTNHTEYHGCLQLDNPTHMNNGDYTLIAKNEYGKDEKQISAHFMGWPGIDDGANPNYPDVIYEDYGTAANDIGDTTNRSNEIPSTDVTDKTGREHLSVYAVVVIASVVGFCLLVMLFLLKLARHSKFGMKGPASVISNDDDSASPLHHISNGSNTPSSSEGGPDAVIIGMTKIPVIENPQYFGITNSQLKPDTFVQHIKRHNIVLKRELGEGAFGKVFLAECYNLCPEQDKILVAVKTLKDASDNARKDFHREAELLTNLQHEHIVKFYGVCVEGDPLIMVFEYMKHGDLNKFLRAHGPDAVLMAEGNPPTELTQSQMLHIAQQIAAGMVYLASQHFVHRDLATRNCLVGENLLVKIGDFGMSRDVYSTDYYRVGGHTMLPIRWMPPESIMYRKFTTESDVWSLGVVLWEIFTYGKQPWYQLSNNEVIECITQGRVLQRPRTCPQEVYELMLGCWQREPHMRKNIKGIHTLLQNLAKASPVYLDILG
# [26] = molecular target: Serine/threonine-protein kinase Sgk1 (Homo sapiens, UniProt O00141); assay: Inhibition of SGK (unknown origin)
# [27] = molecular target: Receptor tyrosine-protein kinase erbB-2 (Homo sapiens, UniProt P04626); assay: Inhibition of ERBB2 (unknown origin)
# [28] = molecular target: Mitogen-activated protein kinase 3 (Homo sapiens, UniProt P27361); assay: Inhibition of MAPK3 (unknown origin)
# [29] = molecular target: Serine/threonine-protein kinase MARK1 (Homo sapiens, UniProt Q9P0L2); conditions: dose 100.0 nM
# [30] = molecular target: Protein-tyrosine kinase 6 (Homo sapiens, UniProt Q13882); assay: Inhibition of PTK6 (unknown origin)
# Chain of Protein-tyrosine kinase 6 (Q13882 whole entry): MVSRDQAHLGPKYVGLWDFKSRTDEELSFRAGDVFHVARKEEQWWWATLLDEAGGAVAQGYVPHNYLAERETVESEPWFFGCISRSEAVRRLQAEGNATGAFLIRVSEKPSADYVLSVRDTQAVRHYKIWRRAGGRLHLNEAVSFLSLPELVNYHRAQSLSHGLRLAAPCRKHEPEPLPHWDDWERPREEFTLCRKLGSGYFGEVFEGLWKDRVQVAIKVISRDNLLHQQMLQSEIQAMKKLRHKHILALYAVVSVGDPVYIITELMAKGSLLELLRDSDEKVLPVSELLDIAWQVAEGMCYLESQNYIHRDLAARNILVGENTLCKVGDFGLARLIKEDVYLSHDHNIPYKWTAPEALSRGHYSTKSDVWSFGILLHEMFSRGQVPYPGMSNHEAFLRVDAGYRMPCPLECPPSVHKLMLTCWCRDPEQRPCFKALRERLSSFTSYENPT
# [31] = molecular target: Protein kinase C alpha type (Homo sapiens, UniProt P17252); assay: Inhibition of PRKCA (unknown origin)
# [32] = molecular target: Serine/threonine-protein kinase pim-1 (Homo sapiens, UniProt P11309); assay: Inhibition of PIM1 (unknown origin)
# [33] = test system: BaF3; assay: Antiproliferative activity against mouse BaF3 cells harboring JAK2V617F mutant measured after 72 hrs by Alamar blue staining based analysis; type: functional, cell-based; conditions: BaF3, 72 h
# Summary of the method: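 Ba/F3 murine cells expressing JAK2V617F or MPLW515L. Compound stocks in DMSO were diluted into culture medium. After 72 h at 37 °C in 5% CO2, proliferation was quantified with the Alamar Blue assay.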
# [34] = molecular target: Mitogen-activated protein kinase kinase kinase 9 (Homo sapiens, UniProt P80192); conditions: dose 100.0 nM
# [35] = molecular target: Tyrosine-protein kinase JAK2 (Homo sapiens) (UniProt O60674); conditions: dose 100.0 nM
# [36] = molecular target: Inhibitor of nuclear factor kappa-B kinase subunit beta (Homo sapiens, UniProt O14920); assay: Inhibition of IKBKB (unknown origin)
# Chain of Inhibitor of nuclear factor kappa-B kinase subunit beta (O14920 whole entry): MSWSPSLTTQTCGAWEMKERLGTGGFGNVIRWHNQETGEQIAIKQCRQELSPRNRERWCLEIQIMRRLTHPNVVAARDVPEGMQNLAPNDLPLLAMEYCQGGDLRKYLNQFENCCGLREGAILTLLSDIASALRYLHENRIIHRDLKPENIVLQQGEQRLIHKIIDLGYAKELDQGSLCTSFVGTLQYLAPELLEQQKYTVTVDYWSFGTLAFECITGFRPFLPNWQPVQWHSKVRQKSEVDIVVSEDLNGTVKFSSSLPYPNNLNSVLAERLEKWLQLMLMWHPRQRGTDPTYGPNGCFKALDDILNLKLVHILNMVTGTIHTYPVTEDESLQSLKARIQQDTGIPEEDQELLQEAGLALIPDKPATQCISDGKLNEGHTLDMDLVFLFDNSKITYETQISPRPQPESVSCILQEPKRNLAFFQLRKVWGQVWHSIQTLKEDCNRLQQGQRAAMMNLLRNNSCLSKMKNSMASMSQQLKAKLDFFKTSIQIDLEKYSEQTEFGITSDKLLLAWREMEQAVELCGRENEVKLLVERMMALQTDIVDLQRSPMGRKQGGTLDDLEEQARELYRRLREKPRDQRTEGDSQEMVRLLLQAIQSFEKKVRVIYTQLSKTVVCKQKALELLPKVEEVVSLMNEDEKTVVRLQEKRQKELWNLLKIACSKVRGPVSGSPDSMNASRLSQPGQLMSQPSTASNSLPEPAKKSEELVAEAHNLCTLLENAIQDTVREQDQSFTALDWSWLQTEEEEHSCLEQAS
# [37] = Antiproliferative activity against human CHRF-288-11 cells harboring JAK2T875N mutant measured after 72 hrs by Alamar blue staining based analysis; type: functional, cell-based; conditions: CHRF-288-11, 72 h
# Summary of the method: as §1
# [38] = molecular target: Tyrosine-protein kinase FRK (Homo sapiens, UniProt P42685); assay: Inhibition of FRK (unknown origin)
# [39] = molecular target: RAC-alpha serine/threonine-protein kinase (Homo sapiens, UniProt P31749); assay: Inhibition of AKT1 (unknown origin)
# [40] = molecular target: Interleukin-1 receptor-associated kinase 4 (Homo sapiens, UniProt Q9NWZ3); assay: Inhibition of IRAK4 (unknown origin)
# Chain of Interleukin-1 receptor-associated kinase 4 (Q9NWZ3 whole entry): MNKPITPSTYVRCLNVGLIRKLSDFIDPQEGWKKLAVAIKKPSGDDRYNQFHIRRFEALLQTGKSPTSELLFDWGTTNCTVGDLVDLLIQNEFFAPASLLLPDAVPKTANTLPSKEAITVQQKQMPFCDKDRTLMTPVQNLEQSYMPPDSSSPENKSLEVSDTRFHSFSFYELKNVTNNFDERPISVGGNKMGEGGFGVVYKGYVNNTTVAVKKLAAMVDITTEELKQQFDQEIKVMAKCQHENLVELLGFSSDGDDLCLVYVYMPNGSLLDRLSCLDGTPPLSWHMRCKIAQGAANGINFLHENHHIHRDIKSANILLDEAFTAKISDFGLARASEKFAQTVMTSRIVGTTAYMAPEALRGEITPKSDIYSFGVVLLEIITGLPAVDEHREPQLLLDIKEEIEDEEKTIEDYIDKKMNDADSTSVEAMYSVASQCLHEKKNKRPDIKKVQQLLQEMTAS
# [41] = molecular target: Vascular endothelial growth factor receptor 2 (Homo sapiens, UniProt P35968); conditions: dose 100.0 nM
# [42] = molecular target: Ephrin type-A receptor 1 (Homo sapiens, UniProt P21709); assay: Inhibition of EPHA1 (unknown origin)
# [43] = molecular target: Signal transducer and activator of transcription 3 (Homo sapiens) (UniProt P40763); assay: Inhibition of STAT3 phosphorylation in human HEL cells by Western blot analysis; type: cell-based; conditions: dose 0.1-5 µM
# [44] = molecular target: Tyrosine-protein kinase Fes/Fps (Homo sapiens, UniProt P07332); assay: Inhibition of FES (unknown origin)
# Chain of Tyrosine-protein kinase Fes/Fps (P07332 whole entry): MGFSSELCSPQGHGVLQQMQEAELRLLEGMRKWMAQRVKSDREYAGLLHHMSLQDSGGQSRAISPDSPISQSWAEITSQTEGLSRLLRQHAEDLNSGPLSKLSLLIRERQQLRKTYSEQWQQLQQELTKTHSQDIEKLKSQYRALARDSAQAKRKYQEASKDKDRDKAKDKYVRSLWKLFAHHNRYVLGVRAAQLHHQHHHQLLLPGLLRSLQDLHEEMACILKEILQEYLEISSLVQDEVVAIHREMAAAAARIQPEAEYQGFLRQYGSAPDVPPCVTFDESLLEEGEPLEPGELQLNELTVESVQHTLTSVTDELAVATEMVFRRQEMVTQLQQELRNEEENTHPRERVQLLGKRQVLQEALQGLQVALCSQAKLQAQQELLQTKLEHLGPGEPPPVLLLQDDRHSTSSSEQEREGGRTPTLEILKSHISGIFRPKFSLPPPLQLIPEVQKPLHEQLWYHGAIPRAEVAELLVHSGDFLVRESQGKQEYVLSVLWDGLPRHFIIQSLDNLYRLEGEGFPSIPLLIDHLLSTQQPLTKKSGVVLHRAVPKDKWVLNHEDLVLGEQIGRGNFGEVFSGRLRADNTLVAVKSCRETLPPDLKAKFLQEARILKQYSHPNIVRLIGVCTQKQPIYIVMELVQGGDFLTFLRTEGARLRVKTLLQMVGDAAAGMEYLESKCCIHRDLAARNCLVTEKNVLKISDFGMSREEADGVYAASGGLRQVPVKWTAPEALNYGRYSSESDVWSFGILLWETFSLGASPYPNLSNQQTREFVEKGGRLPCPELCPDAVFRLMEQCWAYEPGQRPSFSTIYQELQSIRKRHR
# [45] = molecular target: Serine/threonine-protein kinase D1 (Homo sapiens, UniProt Q15139); assay: Inhibition of PRKD1 (unknown origin)
smiles,measurement,setting,value
N#CCNC(=O)c1ccc(-c2ccnc(Nc3ccc(N4CCOCC4)cc3)n2)cc1 [MOMELOTINIB],inhibition,[1],< 50%
same,IC50,[2],3000 nM
same,IC50,[3],< 1000 nM
same,inhibition,[4],< 50%
same,IC50,[5],> 1000 nM
same,IC50,[6],> 1000 nM
same,IC50,[7],> 1000 nM
same,IC50,[8],< 1000 nM
same,IC50,[9],> 1000 nM
same,inhibition,[10],< 50%
same,inhibition,[11],< 50%
same,inhibition,[12],< 50%
same,IC50,[13],> 1000 nM
same,IC50,[14],< 1000 nM
same,inhibition,[15],< 50%
same,IC50,[16],< 1000 nM
same,IC50,[17],> 1000 nM
same,IC50,[18],> 1000 nM
same,inhibition,[19],< 50%
same,IC50,[20],< 1000 nM
same,inhibition,[21],< 50%
same,inhibition,[22],> 50%
same,inhibition,[23],< 50%
same,IC50,[24],> 1000 nM
same,inhibition,[25],< 50%
same,IC50,[26],< 1000 nM
same,IC50,[27],> 1000 nM
same,IC50,[28],> 1000 nM
same,inhibition,[29],< 50%
same,IC50,[30],> 1000 nM
same,IC50,[31],> 1000 nM
same,IC50,[32],> 1000 nM
same,IC50,[33],1500 nM
same,inhibition,[34],< 50%
same,inhibition,[35],> 50%
same,IC50,[36],< 1000 nM
same,IC50,[37],1 nM
same,IC50,[38],> 1000 nM
same,IC50,[39],> 1000 nM
same,IC50,[40],> 1000 nM
same,inhibition,[41],< 50%
same,IC50,[42],> 1000 nM
same,inhibition,[43],Dose-Dependent Effect
same,IC50,[44],> 1000 nM
same,IC50,[45],< 100 nM
